Source: ChEMBL document CHEMBL4373737, “New thiazole-2(3H)-thiones containing 4-(3,4,5-trimethoxyphenyl) moiety as anticancer agents” (Eur J Med Chem, 2020)
The source made the active and inactive calls. The calls are words filed in the database; no cut-off is given here.

What was measured:
[1] = test system: PC-3; experiment: Cytotoxicity against human PC3 cells assessed as reduction in cell growth; assay type: functional, cell-based
[2] = test system: HCT-116; experiment: Cytotoxicity against human HCT116 cells assessed as reduction in cell growth; assay type: functional, cell-based
[3] = test system: B16; experiment: Cytotoxicity against mouse B16 cells assessed as reduction in cell growth; assay type: functional, cell-based
[4] = test system: MCF7; experiment: Cytotoxicity against human MCF7 cells assessed as reduction in cell growth; assay type: functional, cell-based
[5] = test system: A549; experiment: Cytotoxicity against human A549 cells assessed as reduction in cell growth; assay type: functional, cell-based
[6] = test system: A549; experiment: Cytotoxicity against human A549 cells assessed as reduction in cell viability after 48 hrs by MTT assay; assay type: functional, cell-based; conditions: A549, 48 h
In short: (§1)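 MTT viability assay. Stocks in DMSO were diluted into culture medium to final 1, 5, 10, 50 and 100 µg/mL, with DMSO below 1%. A549, MCF-7, SKOV3 and normal mouse fibroblast L929 were used, with etoposide as reference. Values are means of three experiments. L929 was also tested up to 200 µg/mL alongside cisplatin 50 µg/mL.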

[7] = test system: MCF7; experiment: Cytotoxicity against human MCF7 cells assessed as reduction in cell viability after 48 hrs by MTT assay; assay type: functional, cell-based; conditions: MCF7, 48 h; in short: as §1
[8] = test system: L929; experiment: Genotoxicity in mouse L929 cells assessed as induction of DNA damage at 0.5 ug/ml incubated for 1 hr by alkaline comet assay; assay type: toxicity, cell-based; conditions: l929, 1 h
In short: (§2)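 Alkaline comet assay in L929 seeded at 250000 cells/well and exposed for 1 h to 10 µg/mL; etoposide 0.5 µg/mL served as positive control and untreated cells as negative. Cells were embedded in low-melt agarose and lysed 1 h at 4 °C (2.5 M NaCl, 100 mM EDTA, 10 mM Tris, pH 10, 10% DMSO, 1% Triton X-100). DNA unwound 40 min at pH>13, electrophoresed 25 V/300 mA 20 min, neutralized, stained with ethidium bromide. Tail length, % tail DNA and tail moment scored; mean ± SEM.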

[9] = test system: SK-OV-3; experiment: Cytotoxicity against human SKOV3 cells assessed as reduction in cell viability after 48 hrs by MTT assay; assay type: functional, cell-based; conditions: SK-OV-3, 48 h; in short: as §1
[10] = (§3) Inhibition of sheep brain tubulin polymerization incubated for 15 mins in presence of GTP by turbidimetric method; parameters: species or system Ovis aries
In short: (§4)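 Tubulin purified from sheep brain by three polymerization/depolymerization cycles. It was preincubated 15 min on ice with 0.5, 2, 10 or 20 µg/mL, then polymerization started with 1 mM GTP at 37 °C and followed by turbidity at 350 nm. IC50 was taken from area under the curve, with untreated control set as 100% polymerization. Colchicine served as reference.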

[11] = species on record: Ovis aries; experiment: as §3; in short: as §4
[12] = test system: MCF7; experiment: Cell cycle arrest in human MCF7 cells assessed as accumulation at G1 phase at 12 ug/ml after 48 hrs by RNase A/propidium iodide staining based FACScalibur flow cytometry (reference value: 44.45 %); assay type: functional
In short: (§5)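 MCF-7 seeded at 25×10^4 cells/well, treated 24 h later with 12 µg/mL for 48 h; untreated control. Cells washed in cold PBS, fixed in 70% ethanol ≥3 h, RNase A 1 h at room temperature, then propidium iodide. Phase distribution (sub-G1, G1, S, G2/M) read by flow cytometry.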

[13] = test system: MCF7; experiment: Cell cycle arrest in human MCF7 cells assessed as accumulation at S phase at 12 ug/ml after 48 hrs by RNase A/propidium iodide staining based FACScalibur flow cytometry (reference value: 38.2 %); assay type: functional; in short: as §5
[14] = test system: MCF7; experiment: Cell cycle arrest in human MCF7 cells assessed as accumulation at G2/M phase at 12 ug/ml after 48 hrs by RNase A/propidium iodide staining based FACScalibur flow cytometry (reference value: 16.69 %); assay type: functional; in short: as §5
[15] = test system: SK-OV-3; experiment: Induction of apoptosis in human SKOV3 cells assessed as viable cells at 4 ug/ml after 48 hrs by AnnexinV-FITC/propidium iodide staining based FACScan flow cytometry analysis relative to control; assay type: functional; conditions: SK-OV-3, 48 h, read-out: Activity
In short: (§6)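 SKOV3 seeded at 1×10^6 cells/well for 24 h, then given fresh medium containing 2 or 4 µg/mL for 48 h. Cells harvested by trypsinization, PBS-washed, stained with Annexin-V-FITC 15 min at room temperature, then PI 10 min. Flow cytometry with 488 nm excitation; quadrants were necrotic, late apoptotic, viable and early apoptotic.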

[16] = test system: SK-OV-3; experiment: Induction of apoptosis in human SKOV3 cells assessed as late apoptotic cells at 4 ug/ml after 48 hrs by AnnexinV-FITC/propidium iodide staining based FACScan flow cytometry analysis relative to control; assay type: functional; in short: as §6
[17] = test system: Erythrocyte; experiment: Hemolytic activity in human erythrocytes at 1 to 5 ug/ml after 1 hr; assay type: ADME, cell-based
In short: (§7)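 Human erythrocytes; DMSO stock added 1:20 to diluted cells to give final 1, 5 and 10 µg/mL. DMSO served as negative control and Triton X-100 (2% v/v) as positive (100%) control. Percent hemolysis measured in three repeats, mean ± SD.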

[18] = Hemolytic activity in human erythrocytes at 10 ug/ml after 1 hr relative to control; assay type: ADME, cell-based, Erythrocyte; conditions: read-out: Activity; in short: as §7
[19] = test system: MCF7; experiment: Cell cycle arrest in human MCF7 cells assessed as accumulation at sub-G1 phase at 12 ug/ml after 48 hrs by RNase A/propidium iodide staining based FACScalibur flow cytometry (reference value: 0.66 %); assay type: functional; in short: as §5
[20] = test system: SK-OV-3; experiment: Induction of apoptosis in human SKOV3 cells assessed as early apoptotic cells at 2 ug/ml after 48 hrs by AnnexinV-FITC/propidium iodide staining based FACScan flow cytometry analysis relative to control; assay type: functional; in short: as §6
[21] = test system: SK-OV-3; experiment: Induction of apoptosis in human SKOV3 cells assessed as viable cells at 2 ug/ml after 48 hrs by AnnexinV-FITC/propidium iodide staining based FACScan flow cytometry analysis relative to control; assay type: functional; conditions: SK-OV-3, 48 h, read-out: Activity; in short: as §6
[22] = test system: SK-OV-3; experiment: Induction of apoptosis in human SKOV3 cells assessed as early apoptotic cells at 4 ug/ml after 48 hrs by AnnexinV-FITC/propidium iodide staining based FACScan flow cytometry analysis relative to control; assay type: functional; in short: as §6
[23] = test system: L929; experiment: Genotoxicity in mouse L929 cells assessed as induction of DNA damage at 10 ug/ml incubated for 1 hr by alkaline comet assay; assay type: toxicity, cell-based; conditions: l929, 1 h; in short: as §2
[24] = test system: SK-OV-3; experiment: Induction of apoptosis in human SKOV3 cells assessed as late apoptotic cells at 2 ug/ml after 48 hrs by AnnexinV-FITC/propidium iodide staining based FACScan flow cytometry analysis relative to control; assay type: functional; in short: as §6
[25] = test system: SK-OV-3; experiment: Induction of apoptosis in human SKOV3 cells assessed as necrotic cells at 4 ug/ml after 48 hrs by AnnexinV-FITC/propidium iodide staining based FACScan flow cytometry analysis relative to control; assay type: functional; in short: as §6
[26] = test system: L929; experiment: Cytotoxicity against mouse L929 cells assessed as […] cell viability after 48 hrs by MTT assay; assay type: cell-based; conditions: L929, 48 h; in short: as §1
[27] = test system: SK-OV-3; experiment: Induction of apoptosis in human SKOV3 cells assessed as necrotic cells at 2 ug/ml after 48 hrs by AnnexinV-FITC/propidium iodide staining based FACScan flow cytometry analysis relative to control; assay type: functional; in short: as §6
[28] = species on record: Ovis aries; experiment: Inhibition of colchicine binding to sheep brain tubulin assessed as decrease in fluorescence of colchicine-tubulin complex at 1 to 5 uM by fluorescence based assay
In short: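 Purified tubulin (0.25 µM) incubated 1 h at 37 °C with colchicine 0.1, 0.25, 0.5 or 1 µM, then test compound at final 1 or 5 µM. Fluorescence read at ex 360/em 430 nm, corrected for compound background, expressed as F/F0; n=3.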

| SMILES | IC50 [6] | IC50 [7] | IC50 [9] | further results |
| --- | --- | --- | --- | --- |
| COc1ccc(-c2coc(=O)n2-c2cc(OC)c(OC)c(OC)c2)cc1N |  |  |  | IC50 [1]: 0.0011 to 0.0043 µM; IC50 [2]: 0.0011 to 0.0043 µM; IC50 [3]: 0.0011 to 0.0043 µM; IC50 [4]: 0.0011 to 0.0043 µM; IC50 [5]: 0.0011 to 0.0043 µM |
| COc1cc([C@@H]2c3cc4c(cc3[C@@H](O[C@@H]3O[C@@H]5CO[C@@H](C)O[C@H]5[C@H](O)[C@H]3O)[C@H]3COC(=O)[C@H]23)OCO4)cc(OC)c1O [ETOPOSIDE] | 6 µM | 5.7 µM | 9.2 µM | Activity [8]: Toxic |
| COc1cc(C2(O)CSC(=S)N2Cc2ccc(F)cc2)cc(OC)c1OC (stereo not given) | 21.4 µM | 12 µM | 12.4 µM |  |
| COc1cc(-c2csc(=S)n2C)cc(OC)c1OC | 17.5 µM | 27.7 µM | 23.4 µM |  |
| COc1cc(-c2csc(=S)n2Cc2ccc(F)cc2)cc(OC)c1OC | 15.8 µM | 10 µM | 18.6 µM |  |
| COc1cc(-n2c(-c3ccc(Cl)cc3)csc2=S)cc(OC)c1OC |  | > 100 µg/mL |  |  |
| COc1cc(-c2csc(=S)n2Cc2ccc(Cl)cc2)cc(OC)c1OC | 6.7 µM | 5.9 µM | 18.1 µM | IC50 [10]: 9.97 µg/mL; inhibition [11]: Dose-dependent effect; Activity [12]: 54.57%; Activity [13]: 22.43%; Activity [14]: 5.72%; viability at 4 µg/mL [15]: 64.1%; Activity [16]: 15.49%; Activity [17]: Non-Toxic; hemolysis at 1 h, 10 ug/ml [18]: < 25%; Activity [19]: 17.28%; Activity [20]: 6.2%; viability at 2 µg/mL [21]: 64.1%; Activity [22]: 6.2%; Activity [23]: Toxic; Activity [24]: 13.55%; Activity [25]: 19.9%; IC50 [26]: > 200 µg/mL; Activity [27]: 16.12% |
| COc1cc(-c2csc(=S)n2Cc2ccc(O)cc2)cc(OC)c1OC | 15.6 µM | 22 µM | 18.7 µM |  |
| COc1cc(-c2csc(=S)n2Cc2ccccc2)cc(OC)c1OC | 12.1 µM | 13.9 µM | 17.5 µM |  |
| COc1cc(C2(O)CSC(=S)N2Cc2ccccc2Cl)cc(OC)c1OC (stereo not given) | 14.6 µM | 12.3 µM | 12.1 µM |  |
| COc1cc(C2(O)CSC(=S)N2Cc2ccc(Cl)cc2)cc(OC)c1OC (stereo not given) | 11.6 µM | 18.8 µM | 18.1 µM |  |
| COc1cc(-c2csc(=S)n2-c2ccc(Cl)cc2)cc(OC)c1OC | 15.4 µM | 16.9 µM | 17.7 µM |  |
| COc1cc(C2(O)CSC(=S)N2C)cc(OC)c1OC (stereo not given) | 10.2 µM | 26.1 µM | 13.4 µM |  |
| COc1cc(C2(O)CSC(=S)N2Cc2ccccc2)cc(OC)c1OC (stereo not given) | 12.8 µM | 13.4 µM | 13.8 µM |  |
| COc1cc(-c2csc(=S)n2-c2ccc(Cl)c(Cl)c2)cc(OC)c1OC | 12.1 µM | 9.6 µM | 17.9 µM |  |
| COc1cc(-c2csc(=S)n2Cc2ccccc2Cl)cc(OC)c1OC | 13.8 µM | 2.8 µM | 13.5 µM | IC50 [10]: 5.14 µg/mL; inhibition [11]: Dose-dependent effect; Activity [12]: 78.02%; Activity [13]: 7.17%; Activity [14]: 0.07%; viability at 4 µg/mL [15]: 58.9%; Activity [16]: 19.81%; inhibition [28]: Active; hemolysis at 1 h, 10 ug/ml [18]: < 25%; Activity [19]: 14.74%; Activity [20]: 3.06%; viability at 2 µg/mL [21]: 68.9%; Activity [22]: 7.6%; Activity [23]: Non-Toxic; Activity [24]: 15.49%; Activity [25]: 13.72%; IC50 [26]: > 200 µg/mL; Activity [27]: 12.57% |
